mIAP act – activators of mouse IAP, primary screen, biochemical, luminescence, uHTS; intestinal alkaline phosphatase [Mus musculus]; muIAP, CDP-Star luminescence, 30 min; stronger effect = higher value; 1 = vehicle-only enzyme signal, 0 = enzyme-free wells; activation factor at 10 µM; 330,000 tested, 0.24% active;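 active means activation factor of at least 2 at 20 µM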
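Assay system: mouse IAP enzyme; reagent: chemiluminescent substrate CDP-Star; dosing: test compounds delivered from DMSO solution; schedule: 30 min at room temperature; measured by: luminescence from enzymatic CDP-Star hydrolysis; controls: DMSO-only wells and no-enzyme negative control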
hIAP activ – human IAP activators, primary screen, biochemical, luminescence, uHTS; Intestinal-type alkaline phosphatase (Homo sapiens), P09923; purified human IAP, CDP-Star luminescence, 30 min; stronger effect = higher value; 1 = vehicle-only enzyme, 0 = enzyme-free background; activation factor at 10 µM; AID 2524, 2010; 330,000 tested, 0.16% active;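 active means activation factor of the enzyme at least 2-fold when tested at 20 µM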
Target sequence (P09923 whole entry, looked up): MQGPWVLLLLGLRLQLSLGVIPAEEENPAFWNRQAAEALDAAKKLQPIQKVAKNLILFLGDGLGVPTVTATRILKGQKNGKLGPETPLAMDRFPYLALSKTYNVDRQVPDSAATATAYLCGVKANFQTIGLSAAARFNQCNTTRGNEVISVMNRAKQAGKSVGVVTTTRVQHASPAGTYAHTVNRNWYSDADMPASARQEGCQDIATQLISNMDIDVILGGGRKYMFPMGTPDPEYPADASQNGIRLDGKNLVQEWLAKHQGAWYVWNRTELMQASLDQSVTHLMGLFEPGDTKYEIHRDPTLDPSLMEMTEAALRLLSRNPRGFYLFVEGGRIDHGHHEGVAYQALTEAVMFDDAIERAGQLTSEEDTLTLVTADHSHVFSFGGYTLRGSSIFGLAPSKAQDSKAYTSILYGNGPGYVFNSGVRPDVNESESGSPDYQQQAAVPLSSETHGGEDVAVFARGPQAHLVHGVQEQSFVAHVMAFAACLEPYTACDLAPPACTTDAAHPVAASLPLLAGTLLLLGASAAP
bIAP inhibitor – bovine intestinal alkaline phosphatase inhibitors, primary screen, selectivity assay for TNAP inhibitor project, biochemical, bovine IAP, CDP-star luminescence | alkaline phosphatase, intestinal [Bos taurus] | inhibition, % at 20 µM | 190,000 tested, under 10 active | purified bovine IAP, 30 min;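 active means over 50% inhibition of intestinal alkaline phosphatase at 20 µM in the single-dose screen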
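test system = bovine IAP enzyme | medium = DEA buffer 100 mM, pH 9.8, with MgCl2 1.0 mM, ZnCl2 0.02 mM | detection = luminescence | dosing = single compound dose of 20 µM, 2% DMSO final | incubation = 30 min reaction at room temperature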
mIAP inh – inhibitors of mouse IAP, primary screen, biochemical, luminescence, uHTS; purified mouse IAP, CDP-Star luminescence, 30 min; inhibition, % at 10 µM; 330,000 tested, 0.2% active; AID 2806, 2010;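 active means inhibition of at least 40% at 10 µM in the primary screen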;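 further: plate controls were DMSO with enzyme for no effect and no enzyme wells for full effect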
hIAP inh – human IAP inhibitors, primary screen, biochemical, luminescence, uHTS | Intestinal-type alkaline phosphatase (Homo sapiens), P09923 | purified IAP, CDP-Star luminescence, 30 min | inhibition, % at 10 µM | 330,000 tested, 0.12% active;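 active means inhibition reaching a set limit with compound at 10 µM in the primary screen, cut at about 35% in these data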;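 further: plate controls were DMSO wells with enzyme for no effect and no-enzyme buffer wells for full effect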
bIAP activator – bovine intestinal alkaline phosphatase activators, primary screen, biochemical, bovine IAP, CDP-star luminescence | purified bovine IAP, 30 min; stronger effect = higher value; fold of DMSO-control signal, blank-subtracted | 200,000 tested, 0.17% active | activation factor at 20 µM | alkaline phosphatase, intestinal [Bos taurus];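 active means activation factor of 2 or more at 20 µM, a signal rise over negative controls twice the positive control's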
The depositor's hits bear a star; i = inactive; · = no result shown. In the library only some 0.79% were active in any assay of this set; here they are far more common.

SMILES	mIAP act	hIAP activ	bIAP inhibitor	mIAP inh	hIAP inh	bIAP activator
N#C/C(=C\c1ccccc1Cl)C(=O)NC(=O)Oc1ccccc1	1	0.89	9	0	11	0.9
Cc1cccc(OCC(=O)Nc2ncn[nH]2)c1C	1	2*	·	-2	-103	·
O=C(CNC(=S)N(CCCN1CCOCC1)Cc1cccs1)NC1CC1	0.83	1.2	5	17	-20	1
COc1ccc(NC(=O)CN(c2cc(C)cc(C)c2)S(=O)(=O)c2c(C)noc2C)cc1OC	2.1*	1.1	4	-110	-15	1
CC(C)CNS(=O)(=O)c1ccc(NC(=O)Cn2nc(-c3ccc(F)cc3)ccc2=O)cc1	1.1	2.8*	27	-7	-180	0.7
Cc1ccc(CNC(=O)c2cc(-c3cc(C)cc(C)c3O)n[nH]2)cc1	1.2	1.9	·	-21	-90	·
Cc1ccoc1C(=O)N1CCN(C(=O)c2occc2C)CC1	1	1.1	·	-3	-8	·
CCN(CC)S(=O)(=O)c1ccc(Cc2ncc(C(F)(F)F)cc2Cl)s1	0.99	1.1	4	1	-9	1
Cc1cc(C)nc(SCC(=O)NNS(=O)(=O)c2ccc(C#N)cc2)n1	0.89	1.1	·	11	-7	·
Cc1nn(CCCC(=O)NC(C)c2ccccc2)c(=O)c2nn(-c3ccccc3)c(C)c12 (configuration not stated)	1	1.2	·	-3	-17	·
C[C@H](CO)N1C[C@H](C)[C@@H](CN(C)C(=O)Nc2ccc3c(c2)OCO3)Oc2ccc(NS(=O)(=O)c3ccc(F)cc3)cc2C1=O	0.94	1	·	6	-1	·
Cc1cc(C)c(C(=O)Nc2ccc(Br)c(C(F)(F)F)c2)c(C)c1	2.1*	1.1	-9	-114	-7	1.1
CCOC(=O)c1cc(-c2ccccc2)n(CC(=O)Nc2ccc(OCC)cc2)c1C	1.3	0.98	17	-34	2	0.8
COc1ccccc1NC(=O)CN1CCN(C2c3ccccc3-c3ccccc32)CC1	1.1	1.1	-96	-9	-10	2*
O=C(CN1CCC(c2nc3ccccc3[nH]2)CC1)Nc1ccc2c(c1)OCO2	1.1	1	-13	-14	-4	1.1
COc1ccc(CNC(=O)C(OC(=O)c2nsc(Cl)c2Cl)C(C)C)cc1 (configuration not stated)	0.92	1.1	-8	8	-12	1.1
Cc1ccc(N/C(N)=N/c2nc3c(c(=O)[nH]2)CCCC3)c(C)c1	1.3	1	-54	-26	-1	1.5
COc1ccc(NC(=O)Nc2ccc3c(c2)C(=O)N([C@H](C)CO)C[C@H](C)[C@@H](CN(C)C(=O)Nc2ccccc2)O3)cc1	2.9*	1	·	-185	-4	·
Cn1cnnc1SCC(=O)N1CCC(Cc2ccccc2)CC1	1.2	1.1	-140	-20	-14	2.4*
CCC(C)(C)NC(=O)C(c1cccs1)N(C(=O)c1ccn[nH]1)c1cccc(OC)c1 (configuration not stated)	1	0.94	-106	-4	6	2.1*
COc1cc(/C=C2\SC(=S)N(Nc3ccccc3)C2=O)cc(OC)c1OC	0.6	0.95	7	40*	5	0.9
CCN=C1SC(C(=O)Nc2cccc(C)c2)CC(=O)N1CC (configuration not stated)	1	1.1	9	0	-6	0.9
CNC[C@@H]1Oc2ccc(NC(=O)Nc3ccccc3)cc2C(=O)N([C@@H](C)CO)C[C@H]1C	2.3*	1.1	·	-132	-8	·
COc1ccc(CNC(=O)C(C)n2ccc3cc(S(=O)(=O)N4CCCCCC4)ccc32)cc1 (configuration not stated)	2.1*	1.4	·	-107	-38	·
O=C(Nc1ccc(CN2CCCCC2)cc1)Nc1ccccc1Cl	1.6	0.96	-54	-60	4	1.5
SMILES	mIAP act	hIAP activ	bIAP inhibitor	mIAP inh	hIAP inh	bIAP activator
CCOC(=O)c1ccc(NC(=S)NCc2ccc(F)cc2)cc1	2.3*	0.94	·	-131	6	·
O=C(CSc1nnc(-c2ccc3c(c2)OCO3)o1)Nc1c(F)cccc1F	0.45	1.2	·	55*	-22	·
CCOC(=O)/C(C#N)=C/C=C1\C=Cc2ccccc2N1CC	0.56	0.69	-2	44*	31	1
COc1ccc(Cl)cc1NC(=O)C(C)N1CCN(C/C=C/c2ccccc2)CC1 (configuration not stated)	1.1	0.82	-234	-12	18	3.3*
Cc1c(/C=N/NC(=O)CNc2ccccc2)c2ccccn2c1C(=O)c1ccc(Cl)cc1	0.82	0.88	i	18	12	10*
O=C(COc1ccc(Cl)cc1)NCc1n[nH]c(=O)c2ccccc12	0.93	1.1	·	7	-13	·
Cc1ccc(NC(=O)Nc2cc(S(=O)(=O)N(C)C)ccc2C)cc1	2.8*	1.1	19	-177	-10	0.8
Cc1ccccc1CSCC(=O)NCCSc1ccccn1	1	0.98	-8	0	2	1.1
OC1CCCC1	1	1.1	·	-4	-9	·
COC(=O)Nc1ccc(S(=O)(=O)NC2CCCCC2)cc1	1	1	·	-3	-1	·
FC(F)(F)c1ccc(NC(=S)NCc2ccccc2)cc1	2*	1.1	13	-100	-10	0.9
COc1cc2c(cc1OC)C1=C(C#N)CC/C(=N\S(=O)(=O)c3ccccc3)N1CC2	1.1	0.98	-4	-8	2	1
Cc1ccc(OC(F)F)c(NC(=O)Nc2cccc(C(F)(F)F)c2)c1	2.1*	1	28	-106	-2	0.7
COc1ccc(-n2cc(CNCCc3ncc(C)[nH]3)c(-c3ccccc3Cl)n2)cc1	1.1	1.3	-141	-8	-33	2.4*
CNC[C@H]1Oc2ccc(NC(=O)Nc3ccc4c(c3)OCO4)cc2C(=O)N([C@H](C)CO)C[C@@H]1C	2.2*	1	·	-116	-4	·
O=C(Nc1ccc(Cl)cc1)NC1(C(=O)NCCCN2CCOCC2)CCCCC1	1.1	0.99	-176	-8	0	2.8*
COC(=O)[C@@]12CCCCN1[C@H](c1ccc(-c3ccc(OC)cc3)c(OC)c1)[C@@H]1C(=O)N(C)C(=O)[C@@H]12	0.95	0.93	·	4	7	·
COc1cc(CNCc2ccccn2)ccc1OCc1c(Cl)cccc1Cl	1.4	0.93	-146	-44	7	2.5*
CC(=O)Nc1ccc(NC(=O)CSc2nnc3ccc(-c4ccc(F)cc4)nn23)cc1	0.99	0.96	-2	1	4	1

Bioassay records (PubChem BioAssay)
